Consider 96 compounds from ChEMBL document CHEMBL4513216, “Probing the Open Global Health Chemical Diversity Library for Multistage-Active Starting Points for Next-Generation Antimalarials” (ACS Infect Dis, 2020).

A short description of the series: Toxicity liver stage against HepG2, at 10uM. Conditions: human, HepG2-A16-CD81EGFP cells; read-out: INHIBITION
Further details: test concentration 10 uM, cell line HepG2-A16-CD81EGFP. Type of series: cell-based. A digest of the protocol: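 Uninfected HepG2-A16-CD81EGFP cells, 3 × 10^3 per well, 1536-well, plated on prespotted compound at 10 μM final, parasite-free screening media added to match infected plates; puromycin 10 μM positive, DMSO 0.5% negative; run in parallel with 48 h PbLuc assay at 37 °C, 5% CO2; viability by CellTiter-Glo luminescence, normalized to controls.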
Consider `NC(=O)c1nc(-c2cccc(Cl)c2)oc1N`, for which the cytotoxicity at 10 µM stood at 2.69%.
With `COCCN1C(=O)CO[C@H]2CN(S(=O)(=O)c3ccccc3)C[C@H]21`, the cytotoxicity at 10 µM was -0.843%.
Regarding `O=C1COC[C@H]([C@H](O)c2ccc(NC(=O)c3ccco3)cc2)N1`, the cytotoxicity at 10 µM is -2.33%.
To `O=C(NCCS(=O)(=O)N1CCN(c2ncccn2)CC1)C1CC1` belongs -4.15%; to `COCC1CN(C(=O)Cc2ccccn2)Cc2ncn(C)c21` (stereo unspecified), 1.73%.
To `COCC(=O)N1CC[C@H]2C[C@H](c3nnc(C4CC4)o3)O[C@@H]2C1` belongs 4.85%; to `CC1c2ncc(Cn3cncn3)n2CCN1C(=O)c1cscn1` (stereo unspecified), -17.5%.
To `CN1CCN(C[C@@H]2OC[C@H]3CN(Cc4ccncc4)CC[C@H]32)CC1` belongs 1.96%; to `CS(=O)(=O)N1CCOCC2(CCN(C(=O)c3cnccn3)CC2)C1`, -0.152%; to `Cc1cc(SCC(N)=O)nc(-c2ccc(F)cc2)n1`, -3.42%.
For the compound `O=C1CSC(c2ccc3c(c2)OCO3)c2cn[nH]c2N1` (stereo unspecified), the cytotoxicity at 10 µM stood at 4.29%.
For `Cc1occc1C(=O)N1CCC2(CCC(C(=O)NCC3CC3)O2)CC1` (stereo unspecified) the value was 9.53%; for `CCOCC1CN(S(C)(=O)=O)Cc2ncn(CC3CC3)c21` (stereo unspecified), -12%; for `O=c1c2cc3c(cc2nnn1Cc1cccc(F)c1)OCCO3`, 6.39%.
For `CCCN(c1ccccc1C(=O)O)S(=O)(=O)c1ccc2ccccc2c1` the value was -2.32%; for `CCN1CCCC(O)(CNCc2ccc3c(c2)OCO3)C1` (stereo unspecified), 2.34%.
In the case of `CCCc1nc(N(C)Cc2ccco2)c2c(n1)c(C)nn2CC`, the cytotoxicity at 10 µM stood at 16.9%.
For `COCCCNC(=O)c1nnsc1-c1ccccc1` the value was 5.09%; for `CC(NC(=O)C1CCCCC1)c1cc(O)nc(-c2cccnc2)n1` (stereo unspecified), 5.84%; for `CNC(=O)C1CN(C)CCN1c1nc(C)cc(C)n1` (stereo unspecified), 15.3%.
For `CC(=O)N[C@@H]1CN(C(=O)Cc2coc3cc(C)ccc23)C[C@H]1O` the value was 5.84%; for `Cc1cc(N(C)C)nc(C2(C)CCNCC2)n1`, 7.79%.
As to `O=C(N[C@@H]1CC[C@@H](N2CCCC2)[C@@H]1O)c1cc2ccccc2[nH]1`, the cytotoxicity at 10 µM was -4.92%.
For `COc1ccc(-c2cc(C(=O)NCCn3ccnc3)n(C)n2)cc1` the value was 3.86%; for `CC(=O)N[C@@H]1CN(C(=O)CC2CCOCC2)C[C@H]1O`, -3.3%.
For `Cc1ccc(CN2CCCC(c3cncc(C)n3)C2)cn1` (stereo unspecified) the value was -9.35%; for `Cc1ncsc1-c1nnc(C2CCN(Cc3cccc(Cl)c3)CC2)o1`, -8.19%.
To `CCc1ccc(S(=O)(=O)Nc2ccncc2)s1` belongs 0.453%; to `CC(Cc1ccccc1F)C(=O)Nc1cccc(OCC(N)=O)c1` (stereo unspecified), -1.34%.
Turning to `CC(C)OCCNC1(c2ccc(Cl)cc2)CCOCC1`, the cytotoxicity at 10 µM amounted to 5.5%.
`Cn1ccnc1-c1cccc(NC(=O)NCC(=O)NC(C)(C)C)c1`: the cytotoxicity at 10 µM is -3.84%.
In the case of `CC(C)Oc1cccc(C(O)CNC(=O)NCc2cccs2)c1` (stereo unspecified), the cytotoxicity at 10 µM was -2.79%.
As to `Cc1nnc2n1CCN(C(=O)c1cn(-c3ccc(F)cc3)nn1)C2`, the cytotoxicity at 10 µM was -149%.
For `Cc1nc(C)n(CC2CCCN2CC(=O)Nc2cccnc2)n1` (stereo unspecified) the value was 2.04%; for `CCN(Cc1ccoc1)C(=O)c1cc(C)c(C)c(S(N)(=O)=O)c1`, -1.69%; for `CCC(C)NC(=O)CCc1ccnc2ccccc12` (stereo unspecified), 5.44%.
To `O=C(CC1CCCO1)NCCc1ccc(Br)cc1F` (stereo unspecified) belongs -7.78%; to `O=C(NC1CCCN(c2ccccc2Cl)C1)c1nc(=O)[nH][nH]1` (stereo unspecified), -10.9%; to `COc1ccccc1C1CCN(C(=O)c2ncccc2OC(C)C)C1` (stereo unspecified), -0.67%.
To `CC(C)N(C(=O)CCc1cccc(F)c1)C1CCOCC1` belongs -5.21%; to `CC(=O)N(C)Cc1cccc(NC(=O)N(C)CCc2cccs2)c1`, -2.67%; to `CC1(CNC(=O)NCc2ccsc2)CCCS1` (stereo unspecified), 1.82%.
`CN(CCNC(=O)N1CCN(Cc2ccon2)CC1)C1CCCC1`: the cytotoxicity at 10 µM turned out to be 15.6%.
With `CC(Cn1cccn1)NC(=O)Nc1ccc(F)cc1` (stereo unspecified), the cytotoxicity at 10 µM was determined as 19.7%.
For `O=C(NC1CCCN(c2ncccn2)C1)c1ccoc1` (stereo unspecified) the value was -4.56%.
`COCCOCC(=O)Nc1ccc(Br)cc1F`: the cytotoxicity at 10 µM was -10.5%.
To `Cc1nnn2c1COC(CNC(=O)c1cccn1C)C2` (stereo unspecified) belongs 6.09%.
To `CCNc1ncc(CN2C[C@@H](CN3CCC(CO)CC3)[C@@H](CO)C2)cn1` belongs -6.03%; to `Cc1nn(CCNS(=O)(=O)NCc2ccccc2)c(C)c1Cl`, -6.49%.
For `Cn1c(CN2CCC(O)CC2)nnc1C1CCCN(c2ccncc2)C1` (stereo unspecified) the value was 9.29%; for `Cn1cnnc1SCC(=O)NC1CC(=O)N(CCc2ccccc2)C1` (stereo unspecified), 3.03%.
In the case of `Cc1ncccc1Oc1ncnc(N2CCC(O)(CO)CC2)c1C`, the cytotoxicity at 10 µM is -2.4%.
With `CCn1cnnc1CCNCc1c[nH]nc1-c1ccc(F)cc1`, the cytotoxicity at 10 µM came out at 1.31%.
For `CN(Cc1cc(C2CC2)[nH]n1)Cc1cc2ccc(F)cc2[nH]c1=O` the value was 7.84%.
`COCC(=O)N1CCN(C(=O)Cc2cccs2)[C@H]2CS(=O)(=O)C[C@H]21`: the cytotoxicity at 10 µM was 2.21%.
To `Cc1nc(-c2ccncc2)ncc1C(C)NC(=O)Cn1ccccc1=O` (stereo unspecified) belongs 4.01%; to `CN(CC1(CO)CCC1)C(=O)c1cc(COc2ccccc2F)[nH]n1`, 12.1%; to `CCC(=O)N1Cc2nnc(C3CCOCC3)n2C(Cc2c[nH]cn2)C1` (stereo unspecified), -11.2%.
To `Cc1cccc2c1nc(CCO)n2-c1ccc(N)nc1` belongs -1.32%; to `CC/C=C(\C)CN1CCC(CNC(=O)c2ccnc(N)c2)C1` (stereo unspecified), 8.32%.
For `Cn1cc(Cl)c(CN2CCn3nc(C(=O)N4CCCC4)cc3C2)n1` the value was 2.42%; for `CCn1ccnc1CNC1CC(=O)N(CCc2cccc(Cl)c2)C1` (stereo unspecified), -127%.
`CN(CCC1CCOCC1)C(=O)C1CCC(=O)N(Cc2ccccn2)C1` (stereo unspecified): the cytotoxicity at 10 µM was -2.06%.
To `CCN(CCc1nc2cc(C)ccc2[nH]1)C(=O)[C@@H](N)COC` belongs -2.64%; to `Cc1ccc2c(c1)c(CNC(=O)C1CC(=O)N(C3CC3)C1)nn2C` (stereo unspecified), -0.502%.
For `Cc1ncc(C(=O)N2CCCC(C(=O)c3nccn3C)C2)c(O)n1` (stereo unspecified) the value was -2.28%; for `CC(CC#N)n1ccc(C(F)(F)F)n1` (stereo unspecified), -8.88%; for `CCN(C(C)=O)c1nc(CN2CCCC2Cn2cncn2)cs1` (stereo unspecified), -5.15%.
Take `CCOc1ccc(Cl)c(C(=O)N2CCN(C(=O)OC)CC2)n1`: the cytotoxicity at 10 µM was -6.33%.
To `C=C(C)CN1CCC(NC(=O)c2scnc2C)CC1` belongs -6.35%.
For `CC(=O)N(Cc1noc(C2CC2)n1)C1CCN(Cc2ccccc2)C1` (stereo unspecified) the value was -5.59%; for `Cc1cc(C(=O)N2CCCN(Cc3nccn3C(C)C)CC2)no1`, -2.72%.
For `Cc1noc2ncc(C(=O)NCC3CCCOC3)cc12` (stereo unspecified) the value was -8.42%; for `Cc1c(C(=O)NCc2ccnc(OCC(F)(F)F)c2)cnn1C`, -5.78%; for `CCOc1cccc2c1OCC(C(=O)NS(=O)(=O)c1c(C)noc1C)=C2`, -12.1%.
Take `CC(C)c1cnc(CN(C)C2CCN(CCn3cc(C#N)cn3)C2)o1` (stereo unspecified): the cytotoxicity at 10 µM was -4.98%.
To `Cc1nccn1C1CCCN(C(=O)c2cccc(Cn3ccnc3)c2)C1` (stereo unspecified) belongs -24.6%; to `COc1cc(OC)cc(C(=O)N(C)Cc2nnc3ccccn23)c1`, -26.9%; to `CC(C)c1nc(C2CCCN(C(=O)c3ccc4[nH]nnc4c3)C2)no1` (stereo unspecified), 7.34%.
Consider `CCN(Cc1ccc2c(c1)OCO2)Cc1nc2c(cnn2C)c(=O)[nH]1`, for which the cytotoxicity at 10 µM is -21%.
For `Cc1ccsc1C(=O)N1CCN(Cc2cscn2)CC1` the value was -12%.
Regarding `CN(C)c1cc(CNC(=O)c2cnccn2)ccn1`, the cytotoxicity at 10 µM is -17.7%.
To `CC1CN(C(=O)c2ccn(-c3cccc(Cl)c3)n2)CCO1` (stereo unspecified) belongs -5.25%.
For `CNC(=O)C1CCN(C(=O)c2ccn(-c3ccc(F)cc3)n2)CC1` the value was -2.7%.
For `COc1c(CNCc2cccc(CS(C)(=O)=O)c2)c(C)nn1C` the value was -5.6%; for `Cc1cnn(CC2CCCN2C(=O)c2cccc(CC#N)c2)c1` (stereo unspecified), -8.62%.
Take `COCCc1noc(CN2CCCC2Cn2cc(C)cn2)n1` (stereo unspecified): the cytotoxicity at 10 µM is -3.32%.
For `CC1(C)Cc2cc(-c3cncn3CCNC3CCS(=O)(=O)C3)ccc2O1` (stereo unspecified) the value was 2.95%.
Take `c1cnc(N2CCCC3(COCCN(CC4CC4)C3)C2)nc1` (stereo unspecified): the cytotoxicity at 10 µM was 3.22%.
For `CN1CC(=O)N(c2ccsc2)CC12CCN(S(=O)(=O)C1CC1)C2` (stereo unspecified) the value was -0.298%; for `CCO[C@@H]1CN(Cc2scnc2C)[C@@H]2CCCO[C@@H]21`, -151%.
In the case of `Cc1ccc2c(n1)N(CCn1cccn1)CCN(CC1CC1)C2`, the cytotoxicity at 10 µM came to 8.83%.
For the compound `O=C(c1ccco1)N1CCO[C@@H]2CN(Cc3nccs3)CC[C@@H]2C1`, the cytotoxicity at 10 µM is -111%.
For `O=C(Nc1cccnc1)[C@H]1CN(C2CCCC2)C[C@H]2OCC[C@@H]12` the value was 9.81%; for `COc1ccc(S(=O)(=O)N2Cc3c(CN(C)C)nn(C)c3C2)cc1`, 3.94%.
To `CC(=O)N1CCN(Cc2ccc(F)cc2)CC2(CC(=O)N(C)C2)C1` (stereo unspecified) belongs -2.78%.
